Assay outcomes (PubChem BioAssay)
Apaf-1 inh – human Apaf-1 inhibition; reconstituted apoptosome caspase-3 activity, DEVD-Rh110 fluorescence; AID 489030; 330,000 compounds, 0.71% hits; inhibition, % at 20 µM; active means inhibition of at least 40% at 20 µM;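 further: plate controls were DMSO wells for no effect and DEVD-CHO caspase inhibitor wells for full effect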
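Assay system – apoptosome proteins · Medium – Hepes buffer, pH 7.5 · Also added – cytochrome c with DEVD-Rh110 · Timing – 30 min compound preincubation, 50 min activation, room temperature · Detection – Rh110 fluorescence, excitation 480 nm, emission 540 nm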
PAFAH1B2 inh – inhibitors of human PAFAH1B2; P68402; inhibition, % at 3.39 µM; 340,000 compounds, 1.2% hits; recombinant PAFAH1B2, FP-rhodamine activity probe, fluorescence polarization;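 active means inhibition above the mean of all tested compounds plus 3 SD, cut at about 24% in these data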;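 further: 0% = enzyme with DMSO and 100% = wells lacking PAFAH1B2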
pPAFAH inh – inhibitors of human plasma PAF acetylhydrolase (pPAFAH). 330,000 compounds, 1.5% hits. recombinant pPAFAH, FP-rhodamine probe fluorescence polarization. inhibition, % at 3.39 µM. Q13093;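 active means inhibition above the mean inhibition across the screen plus 3 SD, cut at about 25% in these data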;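 further: inhibitors block binding of the rhodamine activity-based probe so polarization drops; 0% = enzyme with DMSO and 100% = wells lacking pPAFAH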
Target sequence (Q13093 whole entry, looked up): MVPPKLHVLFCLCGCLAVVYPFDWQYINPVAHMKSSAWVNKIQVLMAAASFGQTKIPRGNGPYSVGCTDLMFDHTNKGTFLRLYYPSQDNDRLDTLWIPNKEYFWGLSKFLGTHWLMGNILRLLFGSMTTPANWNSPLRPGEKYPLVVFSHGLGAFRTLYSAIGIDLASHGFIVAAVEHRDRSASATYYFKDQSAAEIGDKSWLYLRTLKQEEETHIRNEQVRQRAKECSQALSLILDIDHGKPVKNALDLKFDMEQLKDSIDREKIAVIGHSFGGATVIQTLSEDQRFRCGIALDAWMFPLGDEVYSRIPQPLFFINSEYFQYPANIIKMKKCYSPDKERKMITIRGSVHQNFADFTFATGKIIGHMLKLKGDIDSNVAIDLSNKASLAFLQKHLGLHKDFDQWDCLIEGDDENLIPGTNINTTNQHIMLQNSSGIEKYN
PAFAH2 inh – inhibitors of human PAFAH2 | recombinant PAFAH2, FP-rhodamine activity probe, fluorescence polarization | inhibition, % at 3.39 µM | Q99487 | 340,000 compounds, 0.99% hits | AID 492956;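 active means inhibition above the mean over all tested compounds plus 3 SD, cut at about 30% in these data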;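 further: inhibitors block probe labeling of enzyme so polarization drops; 0% = enzyme with DMSO and 100% = wells lacking PAFAH2 protein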
PAFAH1B3 FP inh – PAFAH1B3 (human) inhibition. AID 492972. recombinant PAFAH1B3, FP-rhodamine probe, fluorescence polarization. inhibition, % at 3.39 µM. 340,000 compounds, 0.28% hits;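 active means inhibition above the screen-wide average of all tested compounds plus 3 SD, cut at about 25% in these data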;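 further: 0% = enzyme with DMSO only and 100% = wells lacking PAFAH1B3 protein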
Target sequence (Q15102 whole entry, looked up): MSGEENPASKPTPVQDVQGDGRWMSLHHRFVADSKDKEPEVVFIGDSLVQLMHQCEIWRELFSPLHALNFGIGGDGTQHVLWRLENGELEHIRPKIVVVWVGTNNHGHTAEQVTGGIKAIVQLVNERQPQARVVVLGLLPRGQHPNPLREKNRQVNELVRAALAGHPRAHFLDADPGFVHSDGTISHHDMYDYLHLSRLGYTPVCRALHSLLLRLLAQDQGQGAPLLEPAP
Numbers without * were called inactive; nt = no result shown. This is a sample that favours compounds with a hit; in the whole collection about 3.1% have one here.

SMILES | Apaf-1 inh | PAFAH1B2 inh | pPAFAH inh | PAFAH2 inh | PAFAH1B3 FP inh
CSc1ccc(C2NN=C(c3ccccc3)S2)cc1 (configuration not stated) | -1 | nt | -1 | nt | nt
Cc1nc2ccc(S(=O)(=O)NCC(=O)NCc3ccc(Cl)cc3)cc2s1 | -2 | 25* | -2 | 3 | 2
Cc1ccc(-c2nc(C)sc2CC(=O)OCC(=O)Nc2cccc([N+](=O)[O-])c2)cc1 | 0 | 6 | 10 | 3 | -2
CCOc1ccccc1NC1=NCC(=O)N1Cc1ccc(F)cc1 | -7 | 0 | 32* | 0 | -3
O=C(CSCc1ccc(Cl)cc1)NCc1ccc2c(c1)OCO2 | -1 | 26* | 13 | -1 | -4
O=C(NNC(=O)c1ccccc1-n1cccc1)c1ccc(Cl)nc1 | -9 | -3 | 4 | 5 | 12
COC(=O)c1cc(CNC(=O)c2ccccc2OCc2c(C)noc2C)ccc1OC | 0 | 3 | 5 | 2 | 1
CC(=O)Nc1ccc(C(=O)OCc2ccc(F)cc2)cc1 | -1 | 10 | -1 | 22 | -2
Cc1noc(C)c1COc1ccc(C(=O)OCC(=O)Nc2ccc(S(N)(=O)=O)cc2)cc1 | -9 | 5 | 0 | -1 | 5
N=C1/C(=C\c2ccc(-c3cc(Cl)cc(Cl)c3)o2)C(=O)N=C2SC=C(c3ccccc3)N12 | 3 | -5 | 12 | -12 | -6
NC(=O)c1c(NC(=O)CN2CCN(S(=O)(=O)c3ccccc3)CC2)sc2c1CCC2 | 19 | 35* | 15 | 13 | 4
N#Cc1c(N)sc(=S)c2c1CCN(Cc1ccccc1)C2 | 96* | nt | 40* | nt | nt
O=C1/C(=C\c2ccco2)SC(=S)N1c1ccccc1 | 1 | 1 | 29* | 13 | 3
CC(C)(C)c1ccc(/C=C/C(=O)N2CCN(c3ncccn3)CC2)cc1 | 6 | 6 | 32* | 4 | 12
Cc1ccccc1OCCn1c(S(=O)(=O)O)nc2c(N)ncnc21 | -5 | 28* | 4 | 46* | 45*
CCCCC(=O)NC(c1ccco1)c1cc(Cl)c2cccnc2c1O (configuration not stated) | 25 | 4 | 29* | 7 | 8
CCC(CO)Nc1nc2ccc(Cl)cc2c2ccccc12 (configuration not stated) | 21 | 1 | 27* | 13 | 6
Cc1ccc2c(c1)-n1c(nc3cc(Cl)ccc3c1=O)C(Cc1ccccc1)NC2=O (configuration not stated) | 11 | nt | 1 | nt | nt
COc1cc(C(c2c(C(=O)O)[nH]c3ccccc23)c2c(C(=O)O)[nH]c3ccccc23)ccc1OCc1ccccc1 | 26 | 57* | 18 | 26 | 8
CCCCN(CCCNC(=O)C1CCN(S(=O)(=O)CC)CC1)c1ccccc1 | 2 | 3 | 28* | 5 | -2
N#C/C(=C(/O)CSc1ccccn1)c1nc2ccccc2s1 | 3 | 7 | -6 | 6 | 6
O=C1/C(=C/c2cccs2)CCC/C1=C\c1cccs1 | 16 | 12 | 29* | -1 | 8
COc1ccc2c(c1)c(CC(=O)OCC(N)=O)c(C)n2C(=O)c1ccc(Cl)cc1 | 10 | 2 | 25* | -10 | 5
CCC(=O)OC1(C)C(=O)C=C2C=C(c3ccc(C#N)cc3)OC=C2C1=O (configuration not stated) | 6 | 7 | 33* | 11 | 18
Cc1noc(C)c1C(=O)Nc1sc(C)c(-c2ccccc2)c1C#N | -3 | 9 | 3 | -3 | 2
SMILES | Apaf-1 inh | PAFAH1B2 inh | pPAFAH inh | PAFAH2 inh | PAFAH1B3 FP inh
O=c1c2ccccc2[nH]c(=S)n1CCCN1CCOCC1 | -11 | 4 | 7 | 6 | 0
COC(=O)[C@@]1(C)[C@H]2C(=O)N(C)C(=O)[C@H]2[C@H]2CN=C(SCc3ccc(Cl)cc3)N21 | 19 | 29* | 4 | -2 | 1
CCCCCSc1nnc(-c2cc(Br)ccc2N)c(=O)[nH]1 | 13 | 27* | 6 | 11 | 8
CCc1ccc(Nc2nnc(SCC(=O)c3c(N)n(C4CC4)c(=O)[nH]c3=O)s2)cc1 | 7 | 9 | -6 | -9 | 0
COc1ccc(CN(C)C(=O)C2CSC3(C)CCC(=O)N23)cc1 (configuration not stated) | 19 | -2 | 1 | 1 | 6
CC1CC1C(=O)OCC(=O)Nc1ccc2[nH]c(=O)[nH]c2c1 (configuration not stated) | -19 | 0 | 8 | -12 | 4
CCCNC(=O)c1ccc2c(=O)c(O)c(C)[nH]c2c1 | -1 | 4 | 2 | 3 | 10
C[C@@H]1O[C@@H](OC2C(O)C(OCCc3ccc(O)c(O)c3)OC(CO)C2OC(=O)/C=C/c2ccc(O)c(O)c2)[C@H](O)[C@H](O)[C@H]1O (some centres not stated) | -3 | nt | 46* | nt | nt
CNCc1ccccc1Sc1cccc(O)c1 | -1 | 4 | 5 | -2 | -2
COc1ccccc1CCNC(=O)C(=O)NCC1OCCN1S(=O)(=O)c1ccc(C)cc1 (configuration not stated) | 8 | 2 | 7 | 11 | -2
CN(C)S(=O)(=O)c1ccc(NC(=O)CSc2nnc(-c3ccco3)n2N)cc1 | 2 | 4 | 3 | 10 | 15
O=C(Nc1ccc(Oc2ccc(Br)cc2)cc1)C1=CC=CN2CCS(=O)(=O)N=C12 | 4 | -1 | -3 | 1 | -2
CC(=O)[C@H]1[C@H](c2cccc(Cl)c2)C(C#N)(C#N)[C@@H]2c3ccccc3C=CN21 | 56* | nt | 3 | nt | nt
CN1C(C)(C)CC(=NOC(=O)c2ccccc2)CC1(C)C | 3 | 1 | -3 | 3 | 1
Cc1ccc(S(=O)(=O)Oc2ccccc2)cc1 | nt | 12 | nt | -5 | 5
Cc1ccc(NCC(=O)N=Nc2c(O)[nH]c3ccc([N+](=O)[O-])cc23)cc1 | 0 | nt | 25* | nt | nt
O=c1[nH]nc(SCc2cc(Cl)ccc2Cl)c(=O)[nH]1 | 2 | 29* | 0 | 1 | 4
Cc1cccc(NC(=O)CN2C(=O)S/C(=C\c3ccc(-c4cccc(C(=O)O)c4C)o3)C2=O)c1 | 19 | nt | 1 | nt | nt
CN1CCN(CCNC(=O)c2ccc3nc(-c4ccc(F)cc4)c(-c4ccc(F)cc4)nc3c2)CC1 | 19 | 28* | 10 | -4 | 2
CCCCCCc1cc2cc(-c3nnc(-c4ccccc4O)o3)c(=O)oc2cc1O | -140 | -2 | 7 | 3 | 10
COc1cccc2c1nc(C)c1cc(C)oc12 | 5 | -2 | -4 | -4 | 3
Cc1cccc(N2CCN(C(=O)n3ccnc3)CC2)c1C | 4 | -1 | 33* | 7 | 14
Cc1ccc(SCC(=O)OCC(=O)N(C)C2CCS(=O)(=O)C2)cc1C (configuration not stated) | -4 | 4 | 25* | -11 | 7
O=C(NCc1ccc2c(c1)OCO2)c1nnc(Cc2ccc(Cl)cc2)o1 | -4 | -4 | 29* | 2 | 2
Cc1cc(NCCN2CCOCC2)n2nc(C)c(-c3ccccc3)c2n1 | -3 | -4 | 3 | -8 | 3
COCCn1c(C)cc(C(=O)COC(=O)c2ccc3c(c2)NC(=O)CS3)c1C | 9 | 3 | 5 | 3 | 6
